Measured values: ChEMBL document CHEMBL1150195, “The 1990 United States-Japan seminar on bioorganic marine chemistry, meeting report” (J Nat Prod, 1991)
≈ marks a conversion by molar mass, not a printed value.

How the values were obtained:
HCT-116 = assay: Cytotoxicity against human HCT116 cells; assay type: functional, cell-based
B16 = assay: Cytotoxicity against mouse B16 cells; assay type: functional, cell-based
[1] = Inhibition of protein phosphatase 2A
KB = assay: Cytotoxicity against human KB cells; assay type: functional, cell-based
L1210 = assay: Cytotoxicity against mouse L1210 cells at 0.1 ug/ml; assay type: functional
Candida albicans = assay: Antifungal activity against Candida albicans in presence of 50 ppm ergosterol; assay type: functional
How it was run: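 Candida albicans screened first by conventional agar disk diffusion. Samples active against C. albicans but not Escherichia coli were retested on agar-tryptic broth plates supplemented with ergosterol at 0–100 ppm. The assay picks out antifungal activity that depends on binding to membrane ergosterol.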

Leukemia cell = assay: In vivo antitumor activity against human leukemia cells xenografted in mouse at 160 ug/kg/injection relative to control; assay type: functional
Melanoma cell = assay: In vivo antitumor activity against human melanoma cells xenografted in mouse at 160 ug/kg//injection relative to control; assay type: functional
P388 = assay: In vivo antitumor activity against mouse P388 cells at 0.125 mg/kg relative to control; assay type: functional

[H][C@]12Nc3c4cccc3[C@]13C1=C(N=C(O1)[C@H](C(C)C)NC(=O)[C@@H](NC(=O)[C@@H](O)C(C)C)Cc1ccc(c3c1)O2)c1nc(Cl)c(o1)-c1c(Cl)[nH]c2cccc-4c12 [DIAZONAMIDE A]
IC50 (HCT-116): < 0.015 µg/mL | IC50 (B16): < 0.015 µg/mL

COC[C@@H]([C@H](O)[C@H](O)C(=O)N[C@H](C)C[C@H](C)c1nc(/C=C/C[C@@H]2O[C@]3(C[C@@H](O)[C@@H]2C)O[C@H]([C@H](C[C@H](O)[C@H](C)[C@H](O)[C@H](C)/C=C(C)/C(C)=C\C=C\C(C)=C\C#N)OC)[C@H](OP(=O)(O)O)C3(C)C)co1)N(C)C [CALYCULIN H]
IC50 [1]: 0.9 nM

COC[C@@H]([C@H](O)[C@H](O)C(=O)N[C@H](C)C[C@H](C)c1nc(/C=C/C[C@@H]2O[C@]3(C[C@@H](O)[C@@H]2C)O[C@H]([C@H](C[C@H](O)[C@H](C)[C@H](O)[C@H](C)/C=C(C)/C(C)=C\C=C\C(C)=C/C#N)OC)[C@H](OP(=O)(O)O)C3(C)C)co1)N(C)C [CALYCULIN G]
IC50 [1]: 0.9 nM

CO[C@@H]1C[C@@H](O)C[C@@H](O)[C@H](C)[C@@H]([C@@H](C)[C@@H](O)[C@@H](C)CC[C@H]2C[C@H](OC)C[C@H](C)O2)OC(=O)/C=C/C(C)=C/C[C@H](O)C[C@@H]2C=CC[C@H](C[C@H](OC)[C@@H](C)[C@@H](O)C[C@@H](O)[C@H](C)[C@@H]([C@@H](C)[C@@H](O)[C@@H](C)CC[C@H]3C[C@H](OC)C[C@H](C)O3)OC(=O)/C=C/C(C)=C/C[C@H](O)C[C@@H]3CCC[C@H](C1)O3)O2 [SWINHOLIDE B]
IC50 (KB): 0.04 µg/mL (≈ 0.029 µM)

CO[C@H]1C[C@H](CC[C@H](C)[C@H](O)[C@H](C)[C@H]2OC(=O)/C=C/C(C)=C/C[C@H](O)C[C@@H]3C=CC[C@@H](C[C@H](OC)[C@@H](C)[C@@H](O)C[C@@H](O)[C@H](C)[C@@H]([C@@H](C)[C@@H](O)[C@@H](C)CC[C@H]4C[C@H](OC)C[C@H](C)O4)OC(=O)/C=C/C(C)=C/C[C@H](O)C[C@@H]4C=CC[C@@H](C[C@H](OC)[C@@H](C)[C@@H](O)C[C@@H](O)[C@@H]2C)O4)O3)O[C@@H](C)C1 [Swinholide A]
IC50 (KB): 0.04 µg/mL (≈ 0.0288 µM)

COC[C@@H]([C@H](O)[C@H](O)C(=O)NCC[C@H](C)c1nc(/C=C/C[C@@H]2O[C@]3(C[C@@H](O)[C@@H]2C)O[C@H]([C@H](C[C@H](O)[C@H](C)[C@H](O)[C@H](C)/C=C(C)/C(C)=C\C=C\C(C)=C/C#N)OC)[C@H](OP(=O)(O)O)C3(C)C)co1)N(C)C [CALYCULIN E]
IC50 [1]: 0.9 nM

CC[C@H]1CCCC[C@@]2(C[C@@H]3CC[C@@H]4[C@H](C(=O)OCCCCCCCCCCCCCCCC(=O)N(CCCN)C[C@@H](O)CCN)[C@]5(CCC[C@@H](C)O5)N=C(N2)N34)O1 [CRAMBESCIDIN 800]
Activity (L1210): 98%

CO[C@H]1C[C@H](CC[C@H](C)[C@H](O)[C@H](C)[C@H]2OC(=O)/C=C/C(C)=C/C[C@H](O)C[C@@H]3CCC[C@H](C[C@H](OC)[C@@H](C)[C@@H](O)C[C@@H](O)[C@H](C)[C@@H]([C@@H](C)[C@@H](O)[C@@H](C)CC[C@H]4C[C@H](O)C[C@H](C)O4)OC(=O)/C=C/C(C)=C/C[C@H](O)C[C@@H]4C=CC[C@H](C[C@H](OC)[C@@H](C)[C@@H](O)C[C@@H](O)[C@@H]2C)O4)O3)O[C@@H](C)C1 [swiholide C]
IC50 (KB): 0.04 µg/mL (≈ 0.029 µM)

COC[C@@H]([C@H](O)[C@H](O)C(=O)NCC[C@H](C)c1nc(/C=C/C[C@@H]2O[C@]3(C[C@@H](O)[C@@H]2C)O[C@H]([C@H](C[C@H](O)[C@H](C)[C@H](O)[C@H](C)/C=C(C)/C(C)=C/C=C/C(C)=C\C#N)OC)[C@H](OP(=O)(O)O)C3(C)C)co1)N(C)C [CALYCULIN A]
IC50 [1]: 0.9 nM

COC[C@@H]([C@H](O)[C@H](O)C(=O)NCC[C@H](C)c1nc(/C=C/C[C@@H]2O[C@]3(C[C@@H](O)[C@@H]2C)O[C@H]([C@H](C[C@H](O)[C@H](C)[C@H](O)[C@H](C)/C=C(C)/C(C)=C\C=C\C(C)=C\C#N)OC)[C@H](OP(=O)(O)O)C3(C)C)co1)N(C)C [CALYCULIN F]
IC50 [1]: 0.9 nM

C[C@@H]1[C@H](O)[C@@H](C)/C=C/C=C/C=C/C=C/C=C/C=C/C=C/[C@H](O[C@@H]2O[C@H](C)[C@@H](O)[C@H](N)[C@@H]2O)C[C@@H]2O[C@](O)(C[C@@H](O)C[C@@H](O)[C@H](O)CC[C@@H](O)C[C@@H](O)CC(=O)O[C@H]1C)C[C@H](O)[C@H]2C(=O)O [AMPHOTERICIN B]
Activity (Candida albicans): 50%

CC[C@@H]1CCCC[C@]2(C[C@H]3CCC4(O)C(C(=O)OCCCCCCCCCCCCCCCCC(=O)N(CCCN)CC(O)CCN)[C@@]5(CCC[C@H](C)O5)N=C(N2)N34)O1 (stereo partly drawn) [CRAMBESCIDIN 830]
Activity (L1210): 98%

CC[C@H]1CCCC[C@@]2(C[C@@H]3CC[C@]4(O)[C@H](C(=O)OCCCCCCCCCCCCCCCC(=O)N(CCCN)C[C@@H](O)CCN)[C@]5(CCC[C@@H](C)O5)N=C(N2)N34)O1 [CRAMBESCIDIN 816]
Activity (L1210): 98%

COC[C@@H]([C@H](O)[C@H](O)C(=O)N[C@H](C)C[C@H](C)c1nc(/C=C/C[C@@H]2O[C@]3(C[C@@H](O)[C@@H]2C)O[C@H]([C@H](C[C@H](O)[C@H](C)[C@H](O)[C@H](C)/C=C(C)/C(C)=C/C=C/C(C)=C/C#N)OC)[C@H](OP(=O)(O)O)C3(C)C)co1)N(C)C [CALYCULIN D]
IC50 [1]: 0.9 nM

COC[C@@H]([C@H](O)[C@H](O)C(=O)NCC[C@H](C)c1nc(/C=C/C[C@@H]2O[C@]3(C[C@@H](O)[C@@H]2C)O[C@H]([C@H](C[C@H](O)[C@H](C)[C@H](O)[C@H](C)/C=C(C)/C(C)=C/C=C/C(C)=C/C#N)OC)[C@H](OP(=O)(O)O)C3(C)C)co1)N(C)C [CALYCULIN B]
IC50 [1]: 0.9 nM

CC[C@@H]1CCCC[C@]2(C[C@H]3CCC4(O)C(C(=O)OCCCCCCCCCCCCCCCCCC(=O)N(CCCN)CC(O)CCN)[C@@]5(CCC[C@H](C)O5)N=C(N2)N34)O1 (stereo partly drawn) [CRAMBESCIDIN 844]
Activity (L1210): 98%

CC[C@H](C)[C@H]1NC(=O)[C@@H](NC(=O)[C@@H](CC(C)C)N(C)C(=O)[C@@H]2CCCN2C(=O)C(C)=O)[C@@H](C)OC(=O)[C@H](Cc2ccc(OC)cc2)N(C)C(=O)[C@@H]2CCCN2C(=O)[C@H](CC(C)C)NC(=O)[C@@H](C)C(=O)[C@H](C(C)C)OC(=O)C[C@@H]1O [PLITIDEPSIN]
T/C (Leukemia cell): 210% | T/C (Melanoma cell): 218%

C/C=C\[C@H](C)[C@H]1O[C@@]1(C)[C@@H](O)[C@H]1COC(=O)[C@H](O)[C@@H](OC)[C@H](C)C(=O)[C@H](C)[C@@H](O)/C(C)=C/[C@H](C)C(=O)CC[C@@H](C)C1=O
T/C (P388): 190%

CO[C@H]1C[C@H](CC[C@H](C)[C@H](O)[C@H](C)[C@H]2OC(=O)/C=C/C(C)=C/C[C@H](O)C[C@@H]3CCC[C@H](C[C@H](OC)[C@@H](C)[C@@H](O)C[C@@H](O)[C@H](C)[C@H](O)[C@@H](C)[C@H]([C@@H](C)CC[C@H]4C[C@H](OC)C[C@H](C)O4)OC(=O)/C=C/C(C)=C/C[C@H](O)C[C@@H]4C=CC[C@H](C[C@H](OC)[C@@H](C)[C@@H](O)C[C@@H](O)[C@@H]2C)O4)O3)O[C@@H](C)C1 [ISOSWINHOLIDE A]
IC50 (KB): 1.1 µg/mL (≈ 0.79 µM)

CO/N=C/CCCCCCC[C@@H](C)CCCCCCCCCCc1cccnc1 [IKIMINE A]
IC50 (KB): 5 µg/mL (≈ 12.4 µM)

COC[C@@H]([C@H](O)[C@H](O)C(=O)N[C@H](C)C[C@H](C)c1nc(/C=C/C[C@@H]2O[C@]3(C[C@@H](O)[C@@H]2C)O[C@H]([C@H](C[C@H](O)[C@H](C)[C@H](O)[C@H](C)/C=C(C)/C(C)=C/C=C/C(C)=C\C#N)OC)[C@H](OP(=O)(O)O)C3(C)C)co1)N(C)C [CALYCULIN]
IC50 [1]: 0.9 nM
